Records with an inconclusive call do not appear.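 The calls were made as follows, unless noted: active = viability increase at or above a cutoff of the median across tested compounds plus 3 SD (cut at about 8.5% in these data, passing the limit was not always enough); inconclusive = some gains above the cutoff, reason not given; inactive = the rest.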
Columns and labels:
[1] = S. cerevisiae growth inhibition in permissive medium (OD615), pilot counter-assay for S. cerevisiae lifespan shortening project, permissive growth control (AID 705;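 active = growth inhibition above 25% in both replicates, a cutoff set 3 SD above the mean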); settings: OD615, 24 h, at 10 µM, active compounds read high
Method in brief: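 Material: engineered DeaD yeast; compound dosing: one dose 10 µM, DMSO 0.25% final; measure: yeast growth inhibition indicated by reduced 24 h OD615; detection: OD615 turbidity read; incubation: cells pre-grown 4 h, then 24 h compound exposure, 30 °C humidified; medium: permissive synthetic complete medium with raffinose and galactose carbon sources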

[2] = S. cerevisiae growth inhibition in restrictive medium, OD615, pilot screen, restrictive growth control, yeast lifespan reduction project (AID 706;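 active = growth inhibition above a set limit, 3 SD over mean compound inhibition, in both replicates, cut at about 43% in these data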;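 also: modified DeaD lifespan yeast strain shifted to restrictive glucose medium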); settings: OD615, 48 h, at 10 µM, active compounds read high
Method in brief: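 material = engineered S. cerevisiae DeaD strain | medium = glucose-based CSMM-D restrictive medium | times = 4 h pre-incubation, 48 h exposure at 30 °C | technique = OD615 absorbance reading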

[3] = doxorubicin toxicity protection in MRP-1 cells – H69AR cells, CellTiter-Glo, duplicate, MRP-1 activator project, pilot screen (AID 807); settings: H69AR viability with doxorubicin, CellTiter-Glo luminescence; at 10 µM; active compounds read high;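 also: compound pretreatment 18-22 h then 72 h combined with doxorubicin; 0% = doxorubicin alone and 100% = vehicle without doxorubicin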
[4] = viability of HCT116 without oncogenic beta-catenin – human colon tumor cells, pilot screen (AID 823;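 active = cell viability at or below a set limit in both duplicate runs, the limit being the all-compound median minus 4 SD, cut at about 23% in these data, passing the limit was not always enough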;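 also: 0% = wells killed by 20 µM Hyamine and 100% = untreated DMSO cell wells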); settings: HCT116 beta-catenin knockout viability, CellTiter-Glo, 60 h; at 10 µM; active compounds read low
[5] = viability of PTEN-null HCT116 cells – cell-based, HCT116 clonal line, CellTiter-Glo, pilot screen (AID 824;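 active = viability at or below 27.92% in each of two runs, the all-compound median minus 4 SD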;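 also: 0% = 20 µM Hyamine control and 100% = vehicle cell control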); settings: HCT116 PTEN-deleted viability, 60 h, at 10 µM, active compounds read low
[6] = RAM pathway blockade in budding yeast – dse1pr::URA3 reporter, 5-FOA selection, pilot screen (AID 869;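 active = inhibition over a set limit, the all-compound mean plus 3 SD, in both replicate runs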;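 also: 0% = DMSO wells with no growth and 100% = 10 µM 1-NA-PP1 with full growth; RAM network block rescues cells from 5-FOA so hits raise OD615 growth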); settings: S. cerevisiae dse1pr::URA3 5-FOA growth, OD615, 2 d; at 10 µM; active compounds read high; strain carries analog-sensitive mutant Cbk1 kinase
[7] = RAM signaling pathway blockade in yeast – S. cerevisiae, Pdr1DBD-CYC8 efflux-inhibited sensitized strain, primary screen (AID 1298;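 active = RAM network inhibition above 8.4% in each of two replicates, 3 SD over the compound average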;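 also: 0% = DMSO untreated cells without growth and 100% = 10 µM 1-NA-PP1 full growth; higher means more yeast growth rescued from 5-FOA killing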); settings: S. cerevisiae cbk1-as DSE1-URA3 strain, 5-FOA growth OD615, 2 d; at 50 µM; active compounds read high

Cc1noc(C)c1S(=O)(=O)N(CC(=O)Nc1ccc2c(c1)OCO2)c1ccc(C(C)C)cc1
inactive: growth inhibition [1] -5.59% | growth inhibition [2] -3.17% | viability increase [3] -3.69% | viability [4] 96.4% | viability [5] 93.5% | inhibition [6] 2.64% | RAM network inhibition [7] -0.06%

C=C(C)Cn1c(NCCC)nc2c1c(=O)n(C)c(=O)n2C
inactive: growth inhibition [1] -9.8% | growth inhibition [2] -3.75% | viability increase [3] -0.51% | viability [4] 98% | viability [5] 95.2% | inhibition [6] 2.74% | RAM network inhibition [7] 1.36%

CC1CCc2nn(CC(=O)NC3CCCC3)cc2C1 (stereo not given)
inactive: growth inhibition [1] 0.6% | growth inhibition [2] 10.9% | viability increase [3] -1.14% | viability [4] 105% | viability [5] 92.9% | inhibition [6] 0.925% | RAM network inhibition [7] 0.63%

CCc1nc(C)cn1S(=O)(=O)c1ccc(Cl)c(Cl)c1Cl
inactive: growth inhibition [1] -6.5% | growth inhibition [2] -13.9% | viability increase [3] -0.17% | viability [4] 99.3% | viability [5] 98.7% | inhibition [6] 0.805% | RAM network inhibition [7] 7.3%

COc1ccc(N2CSC3=C(C#N)C(c4cc(OC)ccc4OC)CC(=O)N3C2)c(OC)c1 (stereo not given)
inactive: growth inhibition [1] -1.38% | growth inhibition [2] 21.7% | viability increase [3] -6.09% | viability [4] 80.5% | viability [5] 82.6% | inhibition [6] 0.54% | RAM network inhibition [7] 2.28%

O=C(NCC1COc2ccccc2O1)C1CCC(CNc2c(N3CCCCC3)c(=O)c2=O)CC1 (stereo not given)
inactive: growth inhibition [1] -8.76% | growth inhibition [2] -9.54% | viability increase [3] 0.01% | viability [4] 88.6% | viability [5] 86.4% | inhibition [6] 2.89% | RAM network inhibition [7] 4.02%

O=c1oc(-c2cccnc2)nc2ccccc12
inactive: growth inhibition [1] -8.07% | growth inhibition [2] -3.38% | viability increase [3] -0.21% | viability [4] 107% | viability [5] 96.1% | inhibition [6] 0.595% | RAM network inhibition [7] -0.11%

Oc1cc(Cc2ccccc2)cnc1CN1CCOCC1
inactive: growth inhibition [1] 1.49% | growth inhibition [2] 2.83% | viability increase [3] -0.73% | viability [4] 96.8% | viability [5] 87.3% | inhibition [6] 0.81% | RAM network inhibition [7] 1.51%

O=C(CCN1CCc2ccccc2C1)Nc1ccccc1
inactive: growth inhibition [1] -6.32% | growth inhibition [2] -8.03% | viability increase [3] -4.06% | viability [4] 89.8% | viability [5] 89.3% | inhibition [6] 2.04% | RAM network inhibition [7] 2.39%

CC(=O)c1c(C)[nH]c(C(=O)Nc2cc(C)ccc2C)c1C
inactive: growth inhibition [1] 8.06% | growth inhibition [2] -8.57% | viability increase [3] -1.16% | viability [4] 98.5% | viability [5] 96.6% | inhibition [6] 2.14% | RAM network inhibition [7] 1.74%

Cn1c(C(=O)Nc2ccc3c(c2)OCCO3)cc2c(=O)n(C)c3ccccc3c21
inactive: growth inhibition [1] -14.2% | growth inhibition [2] -2.83% | viability increase [3] -7.31% | viability [4] 72.5% | viability [5] 64.3% | inhibition [6] 1.94% | RAM network inhibition [7] 4.95%

Cn1c(Cn2c(=O)sc3ccccc32)nnc1SCC(=O)N1CCCc2ccccc21
inactive: growth inhibition [1] -4.97% | growth inhibition [2] 0.455% | viability increase [3] -3.71% | viability [4] 96.5% | viability [5] 95.1% | inhibition [6] 1.82% | RAM network inhibition [7] 6.16%

O=c1[nH]cnc2c1sc(=S)n2-c1ccccc1
inactive: growth inhibition [1] 10.2% | growth inhibition [2] 29.8% | viability increase [3] -0.17% | viability [4] 101% | viability [5] 97.1% | inhibition [6] 1.87% | RAM network inhibition [7] 8.71%

C/C(N)=C(/C#N)C(=O)CSc1n[nH]c(-c2ccccc2Br)n1
inactive: growth inhibition [1] -8.32% | growth inhibition [2] 8.69% | viability increase [3] 2.73% | viability [4] 110% | viability [5] 105% | inhibition [6] -0.48% | RAM network inhibition [7] -1.02%

COc1cc(NC(=O)C2CCCC2)c(OC)cc1Cl
inactive: growth inhibition [1] -8.4% | growth inhibition [2] -12% | viability increase [3] -3.09% | viability [4] 81.9% | viability [5] 78.4% | inhibition [6] 1.02% | RAM network inhibition [7] -0.72%

O=C(O)CCCCCN1C(=O)C(=O)/C(=C(/O)c2ccccc2)C1c1ccccc1 (stereo not given)
inactive: growth inhibition [1] -21.2% | growth inhibition [2] -18.6% | viability increase [3] 0.21% | viability [4] 100% | viability [5] 103% | inhibition [6] 3.47% | RAM network inhibition [7] 2.1%

CN1CCN(C(=O)c2cn(C)c3ccc(S(=O)(=O)N(C)C4CCCCC4)cc3c2=O)CC1
inactive: growth inhibition [1] -7.8% | growth inhibition [2] -13.2% | viability increase [3] -2.39% | viability [4] 102% | viability [5] 101% | inhibition [6] 0% | RAM network inhibition [7] -0.26%

Nc1nc(N2CCOCC2)nc(N(c2ccccc2)c2ccccc2)n1
inactive: growth inhibition [1] -17.1% | growth inhibition [2] -9.3% | viability increase [3] -1.89% | viability [4] 107% | viability [5] 92.4% | inhibition [6] 1.93% | RAM network inhibition [7] 1.9%

CCOC(=O)C1=C(O)CSC1=Nc1ccc(Cl)cc1
inactive: growth inhibition [1] -7.6% | growth inhibition [2] -10.1% | viability increase [3] -1.62% | viability [4] 107% | viability [5] 99.8% | inhibition [6] 1.17% | RAM network inhibition [7] 7.14%

CCn1c(C(=O)N2CCc3ccccc3C2)cc2sccc21
inactive: growth inhibition [1] -11.6% | growth inhibition [2] -2.25% | viability increase [3] -0.05% | viability [4] 84.1% | viability [5] 74.5% | inhibition [6] 0.465% | RAM network inhibition [7] 4.84%

Cc1cc(C)cc(N(CC(=O)NC2CC3CCC2C3)S(C)(=O)=O)c1 (stereo not given)
inactive: growth inhibition [1] -11.4% | growth inhibition [2] -10.6% | viability increase [3] -0.31% | viability [4] 90.4% | viability [5] 88% | inhibition [6] -0.04% | RAM network inhibition [7] 2.79%

CCNc1nc(NCC)nc(-n2nc(C)cc2C)n1
inactive: growth inhibition [1] 4.27% | growth inhibition [2] 4.28% | viability increase [3] -0.22% | viability [4] 100% | viability [5] 103% | inhibition [6] 0.2% | RAM network inhibition [7] 0.75%

CN(C)c1cccc(NC(=O)Cc2ccc(F)cc2)c1
inactive: growth inhibition [1] -11.6% | growth inhibition [2] -21.4% | viability increase [3] -4.02% | viability [4] 85.4% | viability [5] 84.2% | inhibition [6] 1.14% | RAM network inhibition [7] 5.85%

CC1CCN(c2nc3c(c(=O)n(C)c(=O)n3C)n2CCSc2ncccn2)CC1
inactive: growth inhibition [1] -3.47% | growth inhibition [2] -3.19% | viability increase [3] -0.04% | viability [4] 99.1% | viability [5] 96.3% | inhibition [6] 1.61% | RAM network inhibition [7] 2.44%

CSc1oc(-c2ccc(F)cc2)nc1S(=O)(=O)c1ccccc1
inactive: growth inhibition [1] -2.16% | growth inhibition [2] 0.385% | viability increase [3] -1.13% | viability [4] 97.2% | viability [5] 93.7% | inhibition [6] 0.585% | RAM network inhibition [7] 4.67%

CN(C)Cc1nc2c([nH]1)c(=O)n(C)c(=O)n2C
inactive: growth inhibition [1] -6.75% | growth inhibition [2] -18% | viability increase [3] -1.31% | viability [4] 95.1% | viability [5] 92.7% | inhibition [6] 1% | RAM network inhibition [7] 4.51%

N#CC1=C(SCC(N)=O)NC(=O)CC1c1ccccc1Cl (stereo not given)
inactive: growth inhibition [1] -3.39% | growth inhibition [2] -17.1% | viability increase [3] -2.43% | viability [4] 98% | viability [5] 96.5% | inhibition [6] 0.635% | RAM network inhibition [7] -0.49%

COCCCNC(=O)CN1C(=O)CSc2ncccc21
inactive: growth inhibition [1] -3.21% | growth inhibition [2] 3.79% | viability increase [3] 0.91% | viability [4] 105% | viability [5] 101% | inhibition [6] 2.06% | RAM network inhibition [7] 2.8%

CCCOC(=O)C1C2C=CC3(CN(c4ccc(Cl)c(F)c4)C(=O)C13)O2 (stereo not given)
inactive: growth inhibition [1] 4.25% | growth inhibition [2] 0.67% | viability increase [3] -2.67% | viability [4] 93.4% | viability [5] 86.5% | inhibition [6] -0.06% | RAM network inhibition [7] 1.54%

C=CCOC(=O)COc1ccc2c(C)c(C)c(=O)oc2c1
inactive: growth inhibition [1] -17.9% | growth inhibition [2] -6.88% | viability increase [3] 0.26% | viability [4] 96.6% | viability [5] 95.9% | inhibition [6] 0.765% | RAM network inhibition [7] 4.38%

Cc1cc(C)n(-c2nc3ccccc3nc2N2CCOCC2)n1
inactive: growth inhibition [1] -12.6% | growth inhibition [2] 7.74% | viability increase [3] -1.22% | viability [4] 98% | viability [5] 98.3% | inhibition [6] 2.33% | RAM network inhibition [7] 2.25%

CN(C)Cc1c(O)ccc2occ(C(O)c3ccccc3)c12 (stereo not given)
inactive: growth inhibition [1] -13.2% | growth inhibition [2] -4.58% | viability increase [3] -3.71% | viability [4] 77.2% | viability [5] 82.5% | inhibition [6] 1.07% | RAM network inhibition [7] 4.33%

COc1ccc(C2C(C(=O)Nc3cc(C)on3)c3ccccc3C(=O)N2C)cc1 (stereo not given)
inactive: growth inhibition [1] 2.9% | growth inhibition [2] -2.79% | viability increase [3] -1.73% | viability [4] 101% | viability [5] 101% | inhibition [6] 1.46% | RAM network inhibition [7] 0.37%

O=C(Cn1c(=O)oc2cc(S(=O)(=O)N3CCc4ccccc43)ccc21)NC1CCCC1
inactive: growth inhibition [1] -3.26% | growth inhibition [2] 2.94% | viability increase [3] -1.06% | viability [4] 78.8% | viability [5] 73.9% | inhibition [6] 2.91% | RAM network inhibition [7] 0.88%

O=C(Cn1c2c(c(-c3ccccc3)cc1=O)CCCC2)N1CCCCCC1
inactive: growth inhibition [1] -10.5% | growth inhibition [2] -10.3% | viability increase [3] -3.64% | viability [4] 48.8% | viability [5] 49% | inhibition [6] 1.49% | RAM network inhibition [7] -0.37%
